T cruzi repl = inhibitors of intracellular T. cruzi growth, primary screen, luminescence, NIH3T3 host cells. T. cruzi beta-gal in NIH3T3, 90 h. inhibition, % (no concentration beside the values). actives 1.4% (n = 300,000);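 active = mean inhibition across valid replicates above about 55%, limit read from the data; inconclusive = mean below that limit but half or more replicates reach it; inactive = mean below it, under half of replicates reach it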;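 note: signal also drops with host cell toxicity which is not excluded here; 0% = plate median of DMSO wells and 100% = zero luminescence signal; higher percent means less beta-gal luminescence so fewer parasites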
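Material: NIH/3T3 host cells with β-galactosidase reporter T. cruzi; Input: 5,000 host fibroblasts per well; Medium: DMEM, 2% fetal bovine serum; Compound: 50 nL DMSO compound solution per well; Schedule: 3 h host attachment, then at least 90 h co-culture; Detection: luminescent β-galactosidase signal after 60 min lysis.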
CSC inhib = cancer stem cell viability inhibitors, primary screen, luminescence; cancer stem cell-like cells viability; actives 1.1% (n = 300,000); inhibition, % at 7.5 µM; AID 2717, 2010; in the data active = inhibition above about 75%; inconclusive = no clear call, values can overlap the other calls; tested in HMLE shEcad cells
NALP3 yeast inh = NALP3 inflammasome inhibitors in reconstituted yeast, primary screen, luminescence, uHTS; Yeast reconstituted NLRP3/ASC/caspase-1, beta-gal luminescence, 24 h; inhibition, % at 10 µM; actives 0.39% (n = 330,000); AID 2825, 2010;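 active = inhibition of 50% or more; inactive = inhibition below 50%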;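 note: plate controls were induced DMSO wells for no effect and uninduced yeast grown without galactose for full effect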
Calb FLC = C. albicans growth inhibition with fluconazole, primary screen, CaCi-2 strain, Alamar Blue fluorescence. C. albicans CaCi-2 + fluconazole, 48 h. growth inhibition, % (test concentration not listed). actives 0.57% (n = 300,000). AID 1979, 2009;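 active = growth inhibition above about 58% in most replicates, limit read from the data, passing the limit was not always enough; inconclusive = exactly half the replicates above a set limit; inactive = most replicates below a set limit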;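 note: all wells also contain fluconazole at 8 µg/ml as a sub-toxic cotreatment; 0% = median of DMSO wells and 100% = median of geldanamycin control wells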
Mdm2-MdmX inh = inhibitors of human Mdm2-MdmX association, primary screen, cell-based, luminescence, split luciferase, SaOS-2, uHTS; Protein Mdm4 (Homo sapiens) + E3 ubiquitin-protein ligase Mdm2 (Homo sapiens), …; SaOS-2 split-luciferase Mdm2/MdmX complementation; inhibition, % at 8 µM; actives 3% (n = 330,000); AID 485346, 2010;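 active = inhibition of at least 50% at 8 µM in the primary screen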
Beta apoptosis = inhibitors of cytokine-induced beta cell apoptosis, primary screen, luminescence. INS-1E cytokine-induced death, ATP luminescence, 48 h; percent of positive-control rescue, neutral wells zero. protection from apoptosis, % (no concentration beside the values). actives 0.8% (n = 300,000);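 active = Every replicate reaches about 75%, or at least half do and their mean reaches it too, limit read from the data; inconclusive = At least half of replicates reach the limit but their mean does not; inactive = Under half of replicates reach the limit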;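 note: 0% = cytokine-treated negative control wells and 100% = positive control rescue; higher means more ATP so stronger rescue from cytokine killing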
Mdm2 MdmX conf = Mdm2-MdmX complex disruptors, retested hits, confirmation, luminescence, single concentration | actives 55% (n = 10,000) | shares compounds with Mdm2-MdmX inh | Mdm2-MdmX binding, luminescent assay | AID 489028, 2010 | inhibition, % at 8 µM; in the data active = inhibition above about 40%
Full FLuc ctr = full-length luciferase signal inhibition, confirmation, counter-screen for Mdm2/MdmX interaction inhibitor project, cell-based, single concentration, SaOS-2. AID 504607, 2011. SaOS-2 full-length luciferase counterscreen, luminescence. shares compounds with Mdm2-MdmX inh. inhibition, % at 8 µM. actives 77% (n = 6,200);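 active = mean inhibition at 8 µM reaching about 37%, which flags the compound as non-specific, limit read from the data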;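 note: p53-null SaOS-2 cells with luciferase driven by a doxycycline-inducible promoter; compound on cells about two nights before reading with doxycycline added after day one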
* = called active by the depositor; ? = inconclusive; · = no result shown. Most compounds without a hit are left out; they make up all but 5.3% or so of the library.

SMILES | T cruzi repl | CSC inhib | NALP3 yeast inh | Calb FLC | Mdm2-MdmX inh | Beta apoptosis | Mdm2 MdmX conf | Full FLuc ctr
N/C(=N\OC(=O)C(c1ccccc1)c1ccccc1)c1cccnc1 | 37.4 | -11.5 | 4.3 | -2.8 | 51.5* | 0.8 | 9.1 | ·
CCN(CC)c1ccc(/C=C2\NC(=O)NC2=O)cc1 | -25.5 | 45.7 | 33.8 | -23.0 | 62.6* | 3.7 | 47.6* | 57.9*
Cc1ccc([N+](=O)[O-])cc1N=C(c1ccc([N+](=O)[O-])cc1)N1CCOCC1 | 12.7 | 1.0 | 0.1 | -3.6 | -5.9 | -0.1 | · | ·
FC(F)(F)c1nc2ccccc2n2c(-c3ccc(Cl)cc3)nnc12 | 0.1 | · | 13.3 | -5.2 | 95.8* | 100.6* | 96.3* | 41.0*
CCCCN(CC)CCNC(=O)c1cc2c(=O)n(CC)c3ccccc3c2s1 | 36.9 | -2.0 | 3.2 | 3.7 | 73.4* | 4.5 | 52.3* | 66.1*
Cc1nc2c(C)cccc2c2c1CCN2c1ccccc1F | 11.0 | -11.1 | 15.4 | -0.5 | -5.4 | -4.1 | · | ·
Cc1ccc(Cn2c(C(CO)Nc3nc(-c4ccc(F)cc4)cs3)nc3ccccc32)cc1 (centres undefined) | 34.3 | 54.3 | -0.8 | 4.1 | 60.3* | -3.8 | 29.1 | ·
COc1ccc2cc(C(N)=O)c(=Nc3ccc(C)cc3)oc2c1 | -4.3 | 0.4 | 21.7 | -12.3 | 54.0* | -2.5 | 46.4* | 35.2
Cc1occc1C(=O)Nc1ccc([N+](=O)[O-])cc1Br | 10.0 | · | 12.8 | 17.6 | 1.7 | 0.5 | · | ·
CCOc1ccc(/C=N/Nc2ccc(Cl)nn2)c(O)c1 | -1.9 | 15.3 | 4.8 | 4.5 | 54.3* | 118.9* | 38.4 | 57.8*
O=C(C[C@H]1C/C=C\C[C@H](NC(=O)OCC2c3ccccc3-c3ccccc32)C(=O)O[C@H](c2ccccc2)CNC1=O)N[C@H](CO)Cc1ccccc1 | · | · | 20.0 | · | 78.5* | 34.7 | 47.0* | 56.2*
COc1ccc(C(=O)c2ccc(Cl)c([N+](=O)[O-])c2)cc1 | -15.8 | 37.5 | 18.4 | 2.6 | 70.3* | 53.5 | 69.8* | 111.2*
CCS(=O)(=O)c1nnnn1-c1ccccc1S(C)(=O)=O | -7.8 | -3.1 | -2.7 | -0.3 | 60.2* | -74.8 | 63.1* | 34.3
CC(C)[C@@]1(c2ccc(Cl)cc2)ON(c2ccccc2C(F)(F)F)C1=O | · | 29.1 | 12.2 | · | 75.0* | 0.2 | 43.8* | 49.6*
CC(C)NC(=S)NNc1ncnc2sc3c(c12)CC(C)(C)OC3 | -29.0 | -7.3 | 8.1 | 4.5 | 5.0 | -5.3 | · | ·
CCS(=O)(=O)NCC(c1ccco1)N1CCN(c2ccc(F)cc2)CC1 (centres undefined) | -21.2 | -9.2 | 4.1 | -3.0 | -0.6 | -4.8 | · | ·
Cc1ccccc1Nc1c(-c2ccccn2)nc2ccccn12 | 43.7 | 37.5 | 2.5 | 5.6 | 65.4* | 16.9 | 45.5* | 51.7*
Cc1onc(C(=O)N2CCC(Cc3ccccc3)CC2)c1[N+](=O)[O-] | 7.4 | · | 18.2 | -3.1 | 82.1* | · | 5.6 | ·
Cc1ccc(S(=O)(=O)Cc2ccc(C(=O)N3CCC(C)CC3)cc2)cc1 | 0.9 | -12.8 | 10.3 | 3.0 | 19.5 | 3.7 | · | ·
Cc1nn(C)c2ncc(C(=O)c3cc(F)ccc3O)cc12 | -17.8 | -11.4 | 30.1 | -9.2 | 6.6 | -1.7 | · | ·
CCOc1ccc2nc(SCCNS(=O)(=O)c3ccccc3)sc2c1 | 31.3 | 28.7 | 25.6 | 0.0 | 24.2 | 7.7 | · | ·
Cn1ccsc1=NC(=O)c1ccc(S(C)(=O)=O)c([N+](=O)[O-])c1 | -8.2 | 5.0 | 1.1 | -9.8 | 50.8* | -25.0 | 23.1 | ·
O=C(Nc1ccc2c(c1)OCO2)C(=O)c1c[nH]c2ccccc12 | 19.6 | -10.8 | 26.8 | -8.8 | -115.0 | -1.5 | · | ·
O=C(CSc1nc(-c2ccc(F)cc2)cc(C(F)(F)F)n1)Nc1ccc2c(c1)OCO2 | 3.1 | 13.2 | 9.4 | 6.8 | 60.9* | 6.7 | 36.7 | 75.2*
